# Assay outcomes (PubChem BioAssay)
# In the library only some 3.4% were active in any assay of this set; here they are far more common.
# HTR2A ag = mouse Htr2a agonists via beta-arrestin recruitment, primary screen, cell-based, luminescence; 0.66% of 360,000 active; CHO-K1 mHTR2A beta-arrestin complementation; percent of 30 µM serotonin response; activation, % at 7.6 µM; AID 624169, 2012;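 active = activation above a run cutoff, the mean activation of all tested compounds plus 3 SD, cut at about 14% in these data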
# MC4R ag barr = MC4R agonists recruiting beta-arrestin, primary screen, cell-based, luminescence, agonist arm of biased-ligand search; Melanocortin receptor 4 (Homo sapiens), P32245; U2OS MC4R beta-arrestin complementation; percent of melanotan II response, DMSO zero; activation, % at 8.9 µM; 0.98% of 360,000 active; AID 540308, 2011;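 active = activation above a per-plate cutoff, the mean activation of sample wells on that plate plus 3 SD, cut at about 8% in these data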
# beta cell repl = inducers of MIN6 beta-cell proliferation, primary screen, ATP luminescence, uHTS. proliferation, % at 10 µM. 0.29% of 330,000 active. MIN6 cells proliferation, ATPlite luminescence, 48 h; cells starved in 0.2% serum; 100% = growth in 10% serum. AID 2380, 2010;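 active = compounds whose signal lies at least 3.5 SD above the mean of all wells on their plate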
# TMEM16A act = TMEM16A chloride channel activators or potentiators, primary screen, cell-based, HTS; Anoctamin-1 (Mus musculus), Q8BHY3; HEK293 TMEM16A/YFP-H148Q/I152L, iodide quench fluorescence; stronger effect = lower value; 0.3% of 340,000 active; AID 623877, 2012; B-score at 10 µM;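 active = fluorescence-ratio B-score plate-corrected deviation score at least 3 library SD below zero, with starting fluorescence score within 5 deviations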;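 also: channel opened by trigger with iodide after compound preincubation; score built on the fluorescence ratio of max minus min over baseline; more negative score means more quench and so TMEM16A activation or potentiation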
# Target sequence (Q8BHY3 whole entry, looked up): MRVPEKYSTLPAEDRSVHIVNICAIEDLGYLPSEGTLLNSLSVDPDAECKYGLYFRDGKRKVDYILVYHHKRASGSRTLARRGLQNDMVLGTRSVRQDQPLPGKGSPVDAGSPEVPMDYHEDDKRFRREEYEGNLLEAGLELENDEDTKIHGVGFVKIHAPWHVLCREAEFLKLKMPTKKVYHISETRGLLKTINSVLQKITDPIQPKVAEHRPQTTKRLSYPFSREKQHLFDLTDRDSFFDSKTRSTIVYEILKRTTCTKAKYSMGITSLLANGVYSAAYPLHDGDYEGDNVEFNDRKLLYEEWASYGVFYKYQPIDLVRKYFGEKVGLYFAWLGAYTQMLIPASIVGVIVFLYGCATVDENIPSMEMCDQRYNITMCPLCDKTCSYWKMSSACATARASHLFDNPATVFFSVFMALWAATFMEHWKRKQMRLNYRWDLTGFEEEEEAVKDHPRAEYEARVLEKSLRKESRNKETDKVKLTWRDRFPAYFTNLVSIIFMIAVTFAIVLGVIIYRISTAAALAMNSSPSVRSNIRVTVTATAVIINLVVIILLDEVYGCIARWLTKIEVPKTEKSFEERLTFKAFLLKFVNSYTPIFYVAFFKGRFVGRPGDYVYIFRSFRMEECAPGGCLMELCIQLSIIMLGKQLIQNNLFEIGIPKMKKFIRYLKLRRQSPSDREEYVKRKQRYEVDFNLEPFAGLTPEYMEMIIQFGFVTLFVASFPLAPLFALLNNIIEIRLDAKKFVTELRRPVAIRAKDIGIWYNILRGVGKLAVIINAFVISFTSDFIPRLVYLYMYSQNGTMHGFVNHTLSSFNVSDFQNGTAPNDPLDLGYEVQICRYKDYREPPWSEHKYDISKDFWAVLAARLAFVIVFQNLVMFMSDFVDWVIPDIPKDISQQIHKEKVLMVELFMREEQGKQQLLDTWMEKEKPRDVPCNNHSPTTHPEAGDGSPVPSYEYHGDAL
# ANO1 block = TMEM16A chloride channel inhibitors, primary screen, cell-based, HTS | Anoctamin-1 (Mus musculus), Q8BHY3 | HEK293 TMEM16A/YFP iodide influx fluorescence, ionomycin | normalized B-score (activity score, 25-100; higher = stronger inhibition) at 10 µM | 1.2% of 310,000 active;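 active = ratio plate-corrected score three or more library SD toward inhibition, starting fluorescence score within five deviations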;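 also: score derived from kinetic fluorescence span divided by baseline fluorescence per well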
# MC4R antagonist = MC4R antagonists of cAMP signaling, primary screen, cell-based, TR-FRET, antagonist arm of biased-ligand search | Melanocortin receptor 4 (Homo sapiens), P32245 | MC4R-expressing cells, MTII-stimulated cAMP, LANCE TR-FRET | inhibition, % at 6.5 µM | 0.48% of 360,000 active | AID 540295, 2011;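 active = inhibition above its plate's cutoff, the mean of tested wells on that plate plus 3 SD, cut at about 29% in these data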
#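 Material: U2OS-MC4R stable cell line | Reagent: Melanotan II challenge after compound preincubation | Doses: One concentration, 6.5 µM nominal | Incubation: 30-min compound preincubation, 1-h Melanotan II challenge, 1-h detection, room temperature | Signal: TR-FRET cAMP assay | Replicates: One well per compound, no replicates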
# MC4R barr ag = MC4R beta-arrestin agonists, retest, confirmation, cell-based, luminescence, U2OS; activation, % at 8.9 µM; U2OS MC4R beta-arrestin recruitment; scaled DMSO 0%, Melanotan II 100%; shares compounds with MC4R ag barr; 31% of 2,400 active;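 active = mean activation across replicates above the hit cutoff set in the earlier primary screen, cut at about 8% in these data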
# MOR DOR agonist = agonists of MOR-DOR heterodimerization, counter-screen for MC4R biased agonist project, cell-based, luminescence; shares compounds with MC4R ag barr; U2OS PathHunter beta-arrestin, beta-gal luminescence; percent of deltorphin B response, DMSO zero; activation, % at 9.2 µM; 5.8% of 2,400 active;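 active = mean activation across replicates exceeds the hit threshold derived in the earlier primary screen, cut at about 18% in these data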
# A number is an active result; - = inactive; . = no result given; ! = repeats disagree.
SMILES,HTR2A ag,MC4R ag barr,beta cell repl,TMEM16A act,ANO1 block,MC4R antagonist,MC4R barr ag,MOR DOR agonist
CCN(CC)S(=O)(=O)c1ccc(C)c(NC(=O)CSc2ncc(C(F)(F)F)cc2Cl)c1,-,9.8,-,-,-,-,-,-
CCN1C[C@@H]2[C@@H]3C(=O)N(C)C(=O)[C@@H]3[C@](CC)(C1=O)N2C(=O)c1ccc(Cl)cc1,-,-,.,-,.,-,.,.
Cc1cc(-n2c(SCC(=O)NCc3cccs3)nc3n[nH]c(C)c3c2=N)ccc1Cl,-,13,-,-,-,-,-,-
Cc1cccc(/C=N/NC(=O)c2cc(Br)ccc2OCc2ccccc2)n1,-,13,-,-,-,-,-,-
COc1cc(NC(=O)c2ccco2)c(C(=O)OCC(=O)Nc2ncc(Cl)cc2Cl)cc1OC,-,18,-,-,-,-,-,-
O=C(CCCCCn1c(SCC(=O)c2ccccc2)nc2ccccc2c1=O)NCc1ccco1,-,28,-,-,-,-,-,-
COc1ccc(-c2nc(C(N)=O)c3[nH]c(=O)n(-c4cccc(Cl)c4)c3n2)cc1OC,-,13,.,-,.,-,11,-
Cc1ccc(NC(=O)C(C)OC(=O)CCC2CCCCC2)cc1 (centres undefined),-,11,-,-,-,-,-,-
O=C(COC(=O)C1CC(=O)N(Cc2ccccc2)C1)Nc1ccc2c(c1)OCO2 (centres undefined),-,-,-,-,-,-,.,.
CCCn1c(C)nnc1SCC(=O)NC1CCCCC1,-,-,-,-,-,-,.,.
CCCCN(C)C(=O)c1sc(=O)n(Cc2ccc(Cl)c(Cl)c2)c1C,-,-,.,.,.,-,.,.
CC(=O)NC1(C(F)(F)F)C(=O)Nc2c1c(=O)[nH]c(=O)n2CCc1ccccc1 (centres undefined),-,-,-,-,-,-,.,.
CC(=O)Nc1cc(-c2ccoc2)cn2c(-c3ccccc3)cnc12,-,11,.,.,.,-,15,-
Nc1cccc2c(O)cccc12,-,-,-,-,-,-,.,.
COc1ccc(CCn2c(C)cc(C(=O)COC(=O)c3ccc(O)cc3O)c2C)cc1,-,25,.,.,.,-,9.3,-
CCCCCCCCCn1c2c(c(=N)c3c1CCC3)CCCC2,-,13.4,-,-,.,-,-,-
O=C1c2ccccc2[C@@H]2C[C@H]3O[C@H]3CCN12,-,-,.,-,.,-,.,.
Fc1cccc(CCN2C(=S)NC[C@@H]2Cc2ccccc2)c1,-,-,-,-,-,-,.,.
O=C(O)Cn1nc(-c2ccccc2)oc1=O,-,-,-,-,-,-,.,.
COc1cc(NC(=O)CSc2nc3ccccc3c(=O)n2C)ccc1NC(=O)c1ccco1,-,14,-,-,-,-,-,-
CC(=O)Nc1cc(-c2ccccc2)cn2c(-c3cccc(C(C)=O)c3)cnc12,-,21,.,.,.,-,20,-
COc1ccc(C(=O)Nc2cc(Cl)ccc2OC(=O)c2ccc(OC)cc2)cc1,-,14,-,-,-,-,-,-
O=C(NCC1CCCCC1)c1ccc(F)c(S(=O)(=O)N2CCOCC2)c1,-,-,-,-,.,-,.,.
COc1ccc(-c2ccc3c(c2)S(=O)(=O)c2cccc(C(=O)NCc4cc(C)oc4C(F)(F)F)c2C3=O)cc1OC,-,12,-,-,.,-,27,-
CCc1cc(=O)[nH]c(SCC(=O)N2CCCC2)n1,-,-,-,-,-,-,.,.
SMILES,HTR2A ag,MC4R ag barr,beta cell repl,TMEM16A act,ANO1 block,MC4R antagonist,MC4R barr ag,MOR DOR agonist
Cc1cc(N2CCN(C(=O)c3ccco3)CC2)n2nc(-c3cccc(Cl)c3)cc2n1,-,26,-,-,-,-,31,-
Cc1cc(N2CCN(c3nc(-c4ccc([N+](=O)[O-])cc4)cs3)CC2)c2ccccc2n1,-,19,-,-,-,-,11,-
O=C(Cc1ccccc1)Nc1ncnc2c1C(c1ccccc1)c1c(ccc3ccccc13)O2 (centres undefined),-,-,-,-,.,-,.,.
Cc1nc(-c2ccc(NC(=O)CC(C)C)cc2)cs1,-,-,-,-,-,-,.,.
O=C(CCN1C(=O)/C(=C/c2ccccc2F)SC1=S)N[C@@H](CO)Cc1ccccc1,-,11.5,-,-,-,-,-,-
Cc1ccc(S(=O)(=O)N[C@@H](CC(C)C)C(=O)N2CCC(C(=O)N[C@H](C(=O)O)C(C)C)CC2)cc1,-,-,-,-,-,-,.,.
CC(C)c1ccc(NC(=O)C2CCN(c3ncnc4c3nc3n4CCCCC3)CC2)cc1,-,27,-,-,-,-,-,-
C[C@H]1COC(=O)CC/C=C\C[C@H](CC(=O)N(CCO)Cc2ccccc2)C(=O)N1,-,-,-,-,.,-,.,.
COc1cccc(Nc2nc(C(N)CCc3ccccc3)cs2)n1 (centres undefined),-,16,.,.,.,-,12,-
COc1cc(-c2c(CCO)sc3ccccc23)cc(OC)c1OC,-,.,.,.,.,.,.,.
CC(=O)c1cccc(-c2cnc3c(NC=O)cc(-c4ccccc4F)cn23)c1,-,20,.,.,.,-,20,-
Oc1ccc(C(=S)N2CCN(c3cccc(Cl)c3)CC2)cc1,-,9.8,-,-,-,-,-,-
c1ccc(-c2sc3ccccc3c2-c2ccc(OCCN3CCCC3)cc2)cc1,-,14,-,-,.,-,32,-
O=C(CNC(=O)c1cccc(-n2cccc2)c1)Nc1ccccc1Br,-,-,.,.,.,-,.,.
O=C(Nc1cc(C(F)(F)F)ccc1N1CCOCC1)c1cn2ccccc2n1,-,12,-,-,-,-,-,-
O=C1/C(=C/c2ccc(F)cc2)SC(=S)N1Nc1ncc(C(F)(F)F)cc1Cl,-,9.9,-,-,-,-,-,-
Cc1cccc2sc(N(CCCN(C)C)C(=O)c3ccc(Cl)s3)nc12,-,11,-,-,-,-,-,-
